Data: article PMC2647014 (Journal of the American Chemical Society, 2008)
Each block holds one molecule with its values, some of them ahead of it.

Assays:
[1] = Stability to hydrolysis of the imide ring in PBS buffer; type: physicochemical
Method in brief: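 Fluorophore-bearing model peptides are incubated in PBS at pH 6, 7 and 8 and 28 °C, with fluorescence monitored in a 96-well plate over 24 hrs. For the 4-DMAP peptide, percent conversion is the percent loss of fluorescence from time zero.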

[2] = cited from earlier work
[3] = Photophysical properties of the fluorescent KR peptides; type: physicochemical; conditions: visible spectrum
[4] = Stability toward 4-methylpiperidine / piperidine; type: physicochemical; conditions: during preparation of fluorescent peptides by SPPS
Method in brief: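 Resin-bound model peptides are treated with 4-methylpiperidine under conditions simulating a standard Fmoc-deprotection cycle. Treated and untreated samples are cleaved from the resin under acidic conditions. Crude mixtures are analysed by HPLC and ESI mass spectrometry for hydrolysis byproducts.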

Compound: CN(C)c1ccc2c(c1)C(=O)NC2=O [4-DMAP, 4-N,N-dimethylaminophthalimide, reference compound]
- hydrolysis product fluorescence (in words) ([1]; hydrolysis of the imide ring, high pH): non-fluorescent byproduct

Compound: CN(C)c1ccc2cc(C(=O)CBr)ccc2c1 [BADAN, 6-bromoacetyl-2-dimethylaminonaphthalene]
- fluorescence quantum yield in water (Φwater) [2]: 0.18

Compound: CN(C)c1ccc2c3c(cccc13)C(=O)N(C[C@H](NC(=O)OCC1c3ccccc3-c3ccccc31)C(=O)O)C2=O [compound 4, N-α-Fmoc-(4-N,N-Dimethylamino-1,8-naphthalimido)-alanine]
- susceptibility to piperidine (in words) [4]: shows no susceptibility to piperidine

Compound: CN(C)c1ccc2cc3c(cc2c1)C(=O)NC3=O [6-DMN, 6-N,N-dimethylamino-2,3-naphthalimide, reference compound]
- emission maximum of fluorescent species from hydrolysis ([1]; hydrolysis product, high pH): 470-480 nm

Second part, led by results:

- wavelength of excitation of the fluorophore / amino acid [3]: 400-450 nm
Compound: CN(C)c1ccc2c3c(cccc13)C(=O)N(C[C@H](N)C(=O)O)C2=O [4-DMNA, 4-N,N-dimethylamino-1,8-naphthalimidoalanine]
- relative stability of fluorescent side-chain (in words) ([1]; compared with 4-DAPA and 6-DMNA): significantly more stable than those of 4-DAPA and 6-DMNA

- fluorescence emission after 24 hrs (in words) ([1]; PBS buffer, 28 °C, 24 hrs, Figure 2b, harshest conditions anticipated): no significant change in fluorescence
Compound: CN(C)c1ccc2c3c(cccc13)C(=O)NC2=O [4-DMN, 4-N,N-dimethylamino-1,8-naphthalimide]
